# From ChEMBL document CHEMBL2157882, “Structure-activity relationship study of pyrimido[1,2-c][1,3]benzothiazin-6-imine derivatives for potent anti-HIV agents” (Bioorg Med Chem, 2012)
# What was measured:
# [1] = tested on: Human immunodeficiency virus 1; test: Antiviral activity against HIV 1 in HeLa-CD4/CCR5 cells assessed as inhibition of viral infectivity after 48 hrs by MAGI assay; assay type: functional, organism-based; conditions: Human immunodeficiency virus 1, MAGI-CCR5, 48 h
# Method in brief: (§1)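 HeLa-CD4/CCR5-LTR/β-gal target cells at 10⁴ cells/well, plated the day before infection; inoculated with virus at 60 MAGI U/well and cultured with graded compound concentrations in fresh medium. After 48 h, X-Gal-stained blue cells were counted per well. EC50 (50% block of infection) was interpolated from the two concentrations bracketing 50% inhibition; three independent experiments.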
# [2] = tested on: Human immunodeficiency virus 1; test: Antiviral activity against HIV 1 NL4-3 in HeLa-CD4/CCR5 cells assessed as inhibition of viral infectivity after 48 hrs by MAGI assay; assay type: functional, organism-based; conditions: Human immunodeficiency virus 1, NL4-3, MAGI-CCR5, 48 h; method in brief: as §1
# [3] = tested on: Human immunodeficiency virus 1; test: Antiviral activity against HIV 1 BaL in HeLa-CD4/CCR5 cells assessed as inhibition of viral infectivity after 48 hrs by MAGI assay; assay type: functional, organism-based; conditions: Human immunodeficiency virus 1, BaL, MAGI-CCR5, 48 h; method in brief: as §1
# [4] = tested on: Human immunodeficiency virus 2; test: Antiviral activity against HIV 2 ROD in HeLa-CD4/CCR5 cells assessed as inhibition of viral infectivity after 48 hrs by MAGI assay; assay type: functional, organism-based; conditions: Human immunodeficiency virus 2, ISOLATE ROD, MAGI-CCR5, 48 h; method in brief: as §1
# [5] = Therapeutic index, ratio of CC50 for HeLa-CD4/CCR5 cells to EC50 for HIV 1 in HeLa-CD4/CCR5 cells assessed as inhibition of viral infectivity; assay type: cell-based; conditions: human, read-out: Ratio CC50/EC50
# [6] = Cytotoxicity against human HeLa cells expressing CD4/CCR5; assay type: cell-based
# [7] = tested on: Human immunodeficiency virus 2; test: Antiviral activity against HIV 2 EHO in HeLa-CD4/CCR5 cells assessed as inhibition of viral infectivity after 48 hrs by MAGI assay; assay type: functional, organism-based; conditions: Human immunodeficiency virus 2, EHO, MAGI-CCR5, 48 h; method in brief: as §1
# HeLa = test: Cytotoxicity against human HeLa cells expressing CD4/CCR5 at 10 uM; assay type: cell-based
# [8] = tested on: Human immunodeficiency virus 2; test: Ratio of PD 404182 EC50 to compound EC50 for HIV 2 EHO in HeLa-CD4/CCR5 cells assessed as inhibition of viral infectivity after 48 hrs by MAGI assay; assay type: functional
# [9] = tested on: Human immunodeficiency virus 2; test: Ratio of PD 404182 EC50 to compound EC50 for HIV 2 ROD in HeLa-CD4/CCR5 cells assessed as inhibition of viral infectivity after 48 hrs by MAGI assay; assay type: functional, ISOLATE ROD
# [10] = tested on: Human immunodeficiency virus 1; test: Ratio of PD 404182 EC50 to compound EC50 for HIV 1 BaL in HeLa-CD4/CCR5 cells assessed as inhibition of viral infectivity after 48 hrs by MAGI assay; assay type: functional
# [11] = tested on: Human immunodeficiency virus 1; test: Ratio of PD 404182 EC50 to compound EC50 for HIV 1 NL4-3 in HeLa-CD4/CCR5 cells assessed as inhibition of viral infectivity after 48 hrs by MAGI assay; assay type: functional
EC50 [1] [nM],Structure (SMILES),further results
1260,N=C1Sc2cc(-c3cccc([N+](=O)[O-])c3)ccc2C2=NCCCN12,
480,COc1ccc(Cl)cc1-c1ccc2c(c1)SC(=N)N1CCCN=C21,
270,COc1ccc(-c2ccc3c(c2)SC(=N)N2CCCN=C32)cc1OC,
200,N=C1Sc2cc(-c3cc4ccccc4o3)ccc2C2=NCCCN12,
2620,N=C1Sc2cc(-c3cccc(O)c3)ccc2C2=NCCCN12,
390,N=C1Sc2cc(-c3cccc4ccccc34)ccc2C2=NCCCN12,
440,N#Cc1ccc(-c2ccc3c(c2)SC(=N)N2CCCN=C32)cc1,
440,N=C1Sc2ccccc2C2=NCCCN12,EC50 [2]: 380 nM; EC50 [3]: 370 nM; EC50 [4]: 300 nM; selectivity ratio [5]: > 200; CC50 [6]: > 100000 nM; EC50 [7]: 310 nM
420,N=C1Sc2cc(-n3cccn3)ccc2C2=NCCCN12,
> 10000,N=C1Sc2cc(Br)ccc2C2=NCC3(CCN(C(N)=O)CC3)CN12,
5120,N=C1Sc2cc(-n3ccnc3)ccc2C2=NCCCN12,
320,COc1ccc(-c2ccc3c(c2)SC(=N)N2CCCN=C32)cc1Cl,
550,N=C1Sc2cc(-c3ccc(C(F)(F)F)cc3)ccc2C2=NCCCN12,
240,CC1(C)CN=C2c3ccccc3SC(=N)N2C1,
> 1000,N=C1Sc2cc(-c3ccc4c(C(=O)C(F)(F)F)c[nH]c4c3)ccc2C2=NCCCN12,Activity (HeLa): Toxic
260,N=C1Sc2cc(-c3cc4ccccc4s3)ccc2C2=NCCCN12,
250,N=C1Sc2cc(Br)ccc2C2=NCC3(CCCCC3)CN12,
> 1000,N=C1Sc2cc(-c3ccc4[nH]cc(C(=O)C(F)(F)F)c4c3)ccc2C2=NCCCN12,Activity (HeLa): Toxic
240,N=C1Sc2cc(-c3ccccc3)ccc2C2=NCCCN12,
410,COc1ccccc1-c1ccc2c(c1)SC(=N)N1CCCN=C21,
1170,N#Cc1cccc(-c2ccc3c(c2)SC(=N)N2CCCN=C32)c1,
> 10000,CS(=O)(=O)Nc1cccc(-c2ccc3c(c2)SC(=N)N2CCCN=C32)c1,
8710,N=C1Sc2cc(-c3ccc(C(N)=O)cc3)ccc2C2=NCCCN12,
440,COC(=O)N1CCC2(CC1)CN=C1c3ccc(Br)cc3SC(=N)N1C2,
250,N=C1Sc2cc(-c3ccc4ncccc4c3)ccc2C2=NCCCN12,

EC50 [1] [nM],Structure (SMILES),further results
1730,N=C1Sc2cc(Br)ccc2C2=NCC3(CCOCC3)CN12,
260,N=C1Sc2cc(-c3ccc4c(c3)OCCO4)ccc2C2=NCCCN12,
1810,CS(=O)(=O)N1CCC2(CC1)CN=C1c3ccc(Br)cc3SC(=N)N1C2,
260,N=C1Sc2cc(-c3ccco3)ccc2C2=NCCCN12,
320,N=C1Sc2cc(-c3ccccc3-c3ccccc3)ccc2C2=NCCCN12,
> 10000,CC(=O)Nc1cccc(-c2ccc3c(c2)SC(=N)N2CCCN=C32)c1,
250,COc1cc(-c2ccc3c(c2)SC(=N)N2CCCN=C32)cc(OC)c1OC,
380,N=C1Sc2cc(-c3ccc(OC(F)(F)F)cc3)ccc2C2=NCCCN12,
540,N=C1Sc2cc(-c3ccncc3)ccc2C2=NCCCN12,
460,N=C1Sc2cc(-c3ccc([N+](=O)[O-])cc3)ccc2C2=NCCCN12,
390,COC(=O)c1cccc(-c2ccc3c(c2)SC(=N)N2CCCN=C32)c1,
1190,CC(O)c1cccc(-c2ccc3c(c2)SC(=N)N2CCCN=C32)c1 (racemic),
240,COc1ccc(-c2ccc3c(c2)SC(=N)N2CCCN=C32)cc1,
220,N=C1Sc2cc(-c3ccsc3)ccc2C2=NCCCN12,
450,N=C1Sc2cc(-c3cccnc3)ccc2C2=NCCCN12,
150,COc1cccc(-c2ccc3c(c2)SC(=N)N2CCCN=C32)c1,
1450,COc1ccc(CN2CCC3(CC2)CN=C2c4ccc(Br)cc4SC(=N)N2C3)cc1,
810,COC(=O)c1ccc(-c2ccc3c(c2)SC(=N)N2CCCN=C32)cc1,
250,N=C1Sc2cc(Br)ccc2C2=NCCCN12,
150,N=C1Sc2cc(-c3ccc4c(c3)OCO4)ccc2C2=NCCCN12,EC50 [2]: 230 nM; Ratio EC50 [8]: 2; EC50 [3]: 130 nM; EC50 [4]: 100 nM; Ratio EC50 [9]: 3; EC50 [7]: 140 nM; Ratio EC50 [10]: 3; Ratio EC50 [11]: 2
200,N=C1Sc2cc(-c3ccc4ccccc4c3)ccc2C2=NCCCN12,
2740,CC(=O)N1CCC2(CC1)CN=C1c3ccc(Br)cc3SC(=N)N1C2,
320,CC(C)Oc1cccc(-c2ccc3c(c2)SC(=N)N2CCCN=C32)c1,
200,CSc1ccc(-c2ccc3c(c2)SC(=N)N2CCCN=C32)cc1,
1350,N=C1Sc2cc(-c3cccc(-c4ccccc4)c3)ccc2C2=NCCCN12,
